Pf Dd2 growth: inhibitors of Plasmodium falciparum Dd2 growth. activity change, % at 10 µM. P. falciparum Dd2 growth, SYBR Green, 72 h; active compounds read low. AID 1159554. 94,000 tested, 2.3% active; in the data active means activity change below about -80%; inconclusive means no clear call, values can overlap the other calls
T cruzi growth-1: T. cruzi proliferation inhibition. T. cruzi beta-gal in NIH3T3, GalScreen luminescence, 90 h. inhibition, % at 8.34 µM. 77,000 tested, 5.9% active. AID 624255;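 active means mean inhibition above about 93%, with at least 55% of replicates each passing it, limit read from the data, passing the limit was not always enough; inconclusive means only one of those two conditions holds; inactive means neither condition holds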
IDH1 mut inh: IDH1 R132H (human) inhibition; IDH1 R132H reductase, diaphorase/resazurin fluorescence, 60 min; inhibition, % at 10 µM; 70,000 tested, 0.18% active; in the data active means inhibition above about 34%; inconclusive means no clear call, values can overlap the other calls; inactive means below about 11%;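 further: 0% = DMSO and 100% = no enzyme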
Target sequence (O75874 whole entry R132H): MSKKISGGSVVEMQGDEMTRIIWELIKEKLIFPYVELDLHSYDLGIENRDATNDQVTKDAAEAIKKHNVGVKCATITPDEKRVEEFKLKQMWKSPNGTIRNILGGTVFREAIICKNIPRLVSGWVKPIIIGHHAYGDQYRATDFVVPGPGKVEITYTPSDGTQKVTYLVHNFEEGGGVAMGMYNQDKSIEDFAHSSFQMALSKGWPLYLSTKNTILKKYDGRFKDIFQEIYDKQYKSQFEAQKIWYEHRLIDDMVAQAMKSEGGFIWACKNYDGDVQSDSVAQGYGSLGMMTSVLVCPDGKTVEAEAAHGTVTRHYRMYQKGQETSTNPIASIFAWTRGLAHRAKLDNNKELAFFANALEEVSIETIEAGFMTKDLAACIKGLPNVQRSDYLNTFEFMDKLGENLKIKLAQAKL
KDM4C inh: inhibitors of human demethylase GASC-1 KDM4C. AID 720574. 96,000 tested, 0.15% active. inhibition, % at 12.5 µM. GST-KDM4C 2-372, H3K9me3 peptide, LANCE TR-FRET. Q9H3R0;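 active means mean replicate inhibition above about 25%, with at least 55% of replicates also reaching it, limit read from the data, passing the limit was not always enough; inconclusive means only one of those two conditions met; inactive means neither condition met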
Target sequence (Q9H3R0 2-372 limits assumed): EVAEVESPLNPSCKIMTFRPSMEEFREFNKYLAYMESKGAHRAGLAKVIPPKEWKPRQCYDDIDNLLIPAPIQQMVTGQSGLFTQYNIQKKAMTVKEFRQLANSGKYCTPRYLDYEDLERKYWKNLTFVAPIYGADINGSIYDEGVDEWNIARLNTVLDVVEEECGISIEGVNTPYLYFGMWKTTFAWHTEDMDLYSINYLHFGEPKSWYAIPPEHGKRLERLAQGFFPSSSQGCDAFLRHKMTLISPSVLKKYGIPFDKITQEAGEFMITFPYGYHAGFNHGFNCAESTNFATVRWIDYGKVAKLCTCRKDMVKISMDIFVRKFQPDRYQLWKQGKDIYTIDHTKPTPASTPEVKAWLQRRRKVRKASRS
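Material: GST-tagged GASC-1 (JMJD2C) catalytic fragment, aa 2-372 / Quantity: enzyme final amount 10 nM / Medium: HEPES buffer, pH 7.5, plus ascorbate / Doses: one test concentration per compound / Incubation: 30 min reaction, 60 min detection, RT / Measured by: LANCE TR-FRET / Read-out: inhibition from TR-FRET ratio decrease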
T cruzi growth-2: blocks T. cruzi growth in NIH3T3 host cells | shares compounds with T cruzi growth-1 | T. cruzi beta-gal in NIH3T3, GalScreen luminescence, 90 h | inhibition, % at 8.35 µM | 5,600 tested, 72% active | AID 651739;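 active means mean replicate inhibition above about 95% and at least 55% of replicates individually reaching it, limit read from the data; inconclusive means only one of the two criteria is met; inactive means neither criterion is met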
T cruzi growth-3: inhibitors of T. cruzi proliferation. shares compounds with T cruzi growth-1. T. cruzi beta-gal in NIH3T3, GalScreen luminescence, 90 h. inhibition, % at 2.09 µM. 5,600 tested, 21% active;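 active means mean inhibition above about 95%, with at least 55% of replicates also reaching it, limit read from the data; inconclusive means meets just one of the two conditions; inactive means meets neither condition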;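 further: plate controls were neutral control median for no effect and positive control median for full effect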
3T3 cytotox: cytotoxicity in mouse NIH/3T3 fibroblasts | shares compounds with T cruzi growth-1 | NIH/3T3 viability, CellTiter-Glo ATP luminescence, 90 h | cytotoxicity (signal decrease), % at 8.35 µM | 5,600 tested, 14% active | AID 651742;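 active means mean signal decrease across replicates above about 35% based on untreated-well scatter, with enough replicates individually passing, limit read from the data; inconclusive means no rule stated though some were filed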;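 further: 0% = median of neutral control wells and 100% = median of positive control wells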
3T3 cytotox 2: NIH/3T3 (mouse) viability loss | 5,600 tested, 56% active | shares compounds with T cruzi growth-1 | inhibition, % at 24.9 µM | NIH/3T3 viability, CellTiter-Glo ATP luminescence, 90 h;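 active means mean loss of cell viability signal at or above a set limit, and enough replicates individually reaching it; inconclusive means meets only the mean limit or only the replicate share; inactive means meets neither condition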;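 further: 0% = median of neutral control wells and 100% = median of positive control wells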
* = called active by the depositor; ? = inconclusive; nt = no result given. Rows were chosen to be rich in hits. Some 5.8% of all compounds tested hit in one or more screens of this group.

SMILES	Pf Dd2 growth	T cruzi growth-1	IDH1 mut inh	KDM4C inh	T cruzi growth-2	T cruzi growth-3	3T3 cytotox	3T3 cytotox 2
Cc1ccc(S(=O)(=O)Nc2cccc3c2O[C@@H](CN(C)CC2CC2)[C@@H](C)CN([C@@H](C)CO)C3=O)cc1	11.9	-4.3	nt	1.1	nt	nt	nt	nt
C[C@@H]1CCCCO[C@@H](CN(C)S(=O)(=O)c2ccccc2)[C@@H](C)CN([C@@H](C)CO)C(=O)c2cc(NC(=O)Nc3ccccc3)ccc2O1	-74.8	29.6	-0.9	nt	nt	nt	nt	nt
N#C[C@H]1N[C@H](CO)[C@@H]1c1ccc(/C=C/c2ccccc2)cc1	25.7	-28.7	nt	3.1	nt	nt	nt	nt
CN(C)CC(=O)N1CCCCN2[C@@H](CO)[C@@H](c3ccc(/C=C/c4ccccc4)cc3)[C@@H]2C1	-77.7	102.3*	nt	-0.4	98.8*	113.3*	120.1*	104.2*
CC(=O)N(C)C[C@@H]1Oc2cc(C#Cc3ccccc3F)ccc2S(=O)(=O)N([C@H](C)CO)C[C@H]1C	-44.0	38.0	-5.3	-0.3	nt	nt	nt	nt
C[C@@H]1CN([C@@H](C)CO)S(=O)(=O)c2ccc(C3=CCCCC3)cc2O[C@@H]1CN(C)C(=O)c1ccc(F)cc1	-0.1	113.9*	-2.7	-1.1	106.8*	94.2	23.0	98.2*
C[C@H](CO)N1C[C@H](C)[C@@H](CN(C)Cc2ccc(-c3ccccc3)cc2)Oc2c(NC(=O)NC3CCCCC3)cccc2C1=O	-38.9	104.6*	nt	nt	105.9*	88.7	-29.6	104.2*
CCCN1C[C@@H](C)[C@H](OC)CN(C)C(=O)c2cc(NC(=O)Nc3cccc(OC)c3)ccc2OC[C@H]1C	nt	101.9*	0.1	nt	109.7*	75.3	-2.2	54.2*
C[C@H]1CCCCO[C@H](CN(C)Cc2ccc(C(F)(F)F)cc2)[C@@H](C)CN([C@@H](C)CO)C(=O)c2cc(NS(=O)(=O)c3cccs3)ccc2O1	-22.1	113.2*	nt	2.1	97.8*	107.2*	-13.5	103.2*
O=S(=O)(c1cccs1)N1CCCCN2[C@H](C1)[C@H](c1ccc(-c3ccccc3)cc1)[C@@H]2CO	9.5	100.8*	nt	-1.0	107.7*	94.0	14.5	?
C[C@H](CO)N1C[C@H](C)[C@H](CN(C)C(=O)Nc2ccc(F)cc2)Oc2c(NC(=O)CCCCCC(=O)Nc3ccccc3N)cccc2C1=O	-77.6	nt	0.3	-0.8	nt	nt	nt	nt
O=C(C[C@@H]1C[C@H]2c3cc(NS(=O)(=O)c4ccc(F)cc4)ccc3O[C@H]2[C@@H](CO)O1)NCc1ccc(-c2ccccc2)cc1	-18.1	91.6	0.2	-7.1	nt	nt	nt	nt
CC(C)C#Cc1ccc([C@@H]2[C@@H](C#N)N(C(=O)C3CCC3)[C@@H]2CO)cc1	-14.2	89.7	nt	0.4	nt	nt	nt	nt
O=C(c1cccnc1)N1CCCCN2[C@H](CO)[C@H](c3ccc(C#Cc4ccccc4)cc3)[C@@H]2C1	11.0	100.5*	nt	nt	109.7*	73.3	61.4*	42.6*
C[C@H]1CN([C@@H](C)CO)C(=O)c2cc(C#Cc3ccccc3F)cnc2O[C@@H]1CN(C)C(=O)c1ccc2c(c1)OCO2	-82.3*	124.8*	nt	0.9	110.3*	42.2	33.0	36.7*
C[C@H](CO)N1C[C@H](C)[C@H](CN(C)C)Oc2c(NC(=O)CCCCCC(=O)Nc3ccccc3N)cccc2C1=O	21.7	nt	nt	0.1	nt	nt	nt	nt
C[C@@H]1CN([C@@H](C)CO)C(=O)c2cccc(NC(=O)Nc3ccc(C(F)(F)F)cc3)c2O[C@@H]1CN(C)Cc1ccc(Cl)c(Cl)c1	-29.5	?	0.6	7.4	108.3*	59.6	4.6	99.8*
CN1c2ccc(C3=CCCCC3)cc2[C@@H]2[C@@H](CCN2S(=O)(=O)c2ccccc2)[C@@H]1CO	-16.9	105.0*	nt	0.2	96.0*	106.3*	33.0	77.7*
C/C=C/c1ccc2c(c1)O[C@H](CN(C)C(=O)Nc1cccc(F)c1)[C@@H](C)CN([C@H](C)CO)S2(=O)=O	-11.4	80.3	-1.8	-2.0	nt	nt	nt	nt
C[C@H]1CN([C@@H](C)CO)C(=O)c2cc(NC(=O)Nc3ccc(C(F)(F)F)cc3)ccc2O[C@@H]1CN(C)Cc1ccc(Cl)c(Cl)c1	-32.6	83.5	-0.1	0.1	nt	nt	nt	nt
C[C@H](CO)N1C[C@H](C)[C@H](CN(C)C(=O)CN(C)C)Oc2cc(C#Cc3ccccc3)ccc2S1(=O)=O	?	-18.0	-0.1	-2.3	nt	nt	nt	nt
C[C@@H]1CCCCO[C@H](CN(C)C(=O)Nc2ccc(C(F)(F)F)cc2)[C@@H](C)CN([C@@H](C)CO)C(=O)c2cc(NC(=O)Nc3ccc(C(F)(F)F)cc3)ccc2O1	-88.0*	112.3*	-2.0	-0.5	107.5*	115.5*	2.2	?
COc1ccccc1C#Cc1ccc([C@H]2[C@H]3CN(CCC(F)(F)F)CCCCN3[C@H]2CO)cc1	-35.6	43.3	nt	-1.8	nt	nt	nt	nt
CN(C)C(=O)[C@H]1[C@H](CO)[C@H]2Cn3c(ccc(-c4ccccc4)c3=O)[C@@H]1N2CC1CCCC1	-0.5	?	nt	0.2	84.9	25.7	4.9	?
COCC#Cc1ccc([C@H]2[C@H]3CN(C(=O)CN(C)C)CCCCN3[C@H]2CO)cc1	6.0	21.1	nt	1.6	nt	nt	nt	nt
SMILES	Pf Dd2 growth	T cruzi growth-1	IDH1 mut inh	KDM4C inh	T cruzi growth-2	T cruzi growth-3	3T3 cytotox	3T3 cytotox 2
Cc1ccccc1S(=O)(=O)N1CCCCN2[C@H](C1)[C@@H](c1ccc(-c3cncnc3)cc1)[C@@H]2CO	-9.6	77.8	nt	-4.3	nt	nt	nt	nt
C[C@@H]1CN([C@H](C)CO)C(=O)c2cc(N(C)C)ccc2O[C@@H](C)CCCCO[C@H]1CN(C)C(=O)Nc1ccc(C(F)(F)F)cc1	-59.9	40.9	nt	-3.5	nt	nt	nt	nt
O=C(C[C@@H]1CC[C@@H]2[C@H](COC[C@H](O)CN2Cc2ccc3c(c2)OCO3)O1)Nc1ccc(-c2ccccc2)cc1	-23.9	115.0*	nt	0.7	99.1*	99.3*	16.1	30.3*
COc1cccc(C(=O)Nc2ccc3c(c2)C(=O)N(C)[C@H]2CC[C@@H](CC(=O)NCc4ccc(F)cc4)O[C@H]2CO3)c1	-35.7	96.7*	nt	0.8	105.2*	16.3	51.4*	50.1*
COc1ccc(S(=O)(=O)N(C)C[C@@H]2Oc3ccc(NC(=O)Cc4cn(C)c5ccccc45)cc3CC(=O)N([C@@H](C)CO)C[C@@H]2C)cc1	-18.8	12.7	-0.5	-0.3	nt	nt	nt	nt
Cc1cccc(-c2ccc([C@@H]3[C@@H](CO)N4CCCCN(S(=O)(=O)c5cn(C)cn5)C[C@@H]34)cc2)c1	-1.0	?	nt	-0.5	83.3	-22.4	31.5	81.6*
C[C@H]1CN([C@@H](C)CO)C(=O)c2cc(NC(=O)Nc3ccc(C(F)(F)F)cc3)ccc2O[C@H]1CN(C)S(=O)(=O)c1cccs1	9.2	122.7*	1.3	0.0	102.5*	57.5	4.9	85.2*
COc1ccc(-c2ccc3c(c2)[C@@H]2[C@@H](CCN2C(=O)Cc2cccnc2)[C@@H](CO)N3C)cc1	-0.2	80.8	nt	1.6	nt	nt	nt	nt
